In ChEMBL document CHEMBL1141693, “Discovery of benzoylpiperazines as a novel class of potent and selective GlyT1 inhibitors” (Bioorg Med Chem Lett, 2008):
Values after ≈ are worked out from the molar mass of the structure shown. Active and inactive are the calls of the source. The calls are words filed in the database; no cut-off is given here.

What was measured:
[1] = Metabolic stability in mouse liver microsomes assessed as intrinsic clearance per […] of protein; assay type: ADME, Microsome
Procedure, shortened: (§1)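 Intrinsic clearance measured in liver microsomes from rat, mouse or human, expressed per mg microsomal protein.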

[2] = Aqueous solubility in phosphate buffer at pH 6.5 by lyophilization solubility assay; assay type: physicochemical
Procedure, shortened: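 Aqueous solubility was measured at pH 6.5 in a lyophilization solubility assay.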

[3] = Ratio of drug level in brain to plasma in mouse at 10 mg/kg, po; assay type: ADME, organism-based; set-up: dose 10 mg/kg, route oral; conditions: read-out: BPR
Procedure, shortened: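 Mouse pharmacokinetics after a 10 mg/kg oral dose. Brain/plasma ratio taken from brain Cmax (ng/g) and plasma Cmax (ng/mL). Values are the average of two independent experiments.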

[4] = Clearance in mouse at 2 mg/kg, iv; assay type: ADME, organism-based; set-up: dose 2 mg/kg, route intravenous; conditions: in vivo
[5] = Cmax in mouse brain at 10 mg/kg, po; assay type: ADME, organism-based; set-up: dose 10 mg/kg, route oral
[6] = Oral bioavailability in mouse at 10 mg/kg; assay type: ADME, organism-based; conditions: in vivo
Liver microsomes [7] = assay: Metabolic stability in human liver microsomes assessed as intrinsic clearance per […] of protein; assay type: ADME, Microsome; procedure, shortened: as §1
[8] = Membrane permeability by PAMPA; assay type: ADME; conditions: read-out: permeability
Procedure, shortened: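 PAMPA artificial-membrane permeation, reported as the permeation constant Pe in 10^-6 cm/s.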

Cytochrome P450 2D6 = Cytochrome P450 2D6 (Homo sapiens, UniProt P10635); assay: Inhibition of CYP2D6; assay type: ADME
[9] = target: T1, Sodium- and chloride-dependent glycine transporter 2 (Homo sapiens) (UniProt Q9Y345); assay: Inhibition of [3H]glycine uptake at human glycine transporter 2 expressed in CHO cells at 30 uM by scintillation counter; assay type: cell-based
T1 sequence (whole entry): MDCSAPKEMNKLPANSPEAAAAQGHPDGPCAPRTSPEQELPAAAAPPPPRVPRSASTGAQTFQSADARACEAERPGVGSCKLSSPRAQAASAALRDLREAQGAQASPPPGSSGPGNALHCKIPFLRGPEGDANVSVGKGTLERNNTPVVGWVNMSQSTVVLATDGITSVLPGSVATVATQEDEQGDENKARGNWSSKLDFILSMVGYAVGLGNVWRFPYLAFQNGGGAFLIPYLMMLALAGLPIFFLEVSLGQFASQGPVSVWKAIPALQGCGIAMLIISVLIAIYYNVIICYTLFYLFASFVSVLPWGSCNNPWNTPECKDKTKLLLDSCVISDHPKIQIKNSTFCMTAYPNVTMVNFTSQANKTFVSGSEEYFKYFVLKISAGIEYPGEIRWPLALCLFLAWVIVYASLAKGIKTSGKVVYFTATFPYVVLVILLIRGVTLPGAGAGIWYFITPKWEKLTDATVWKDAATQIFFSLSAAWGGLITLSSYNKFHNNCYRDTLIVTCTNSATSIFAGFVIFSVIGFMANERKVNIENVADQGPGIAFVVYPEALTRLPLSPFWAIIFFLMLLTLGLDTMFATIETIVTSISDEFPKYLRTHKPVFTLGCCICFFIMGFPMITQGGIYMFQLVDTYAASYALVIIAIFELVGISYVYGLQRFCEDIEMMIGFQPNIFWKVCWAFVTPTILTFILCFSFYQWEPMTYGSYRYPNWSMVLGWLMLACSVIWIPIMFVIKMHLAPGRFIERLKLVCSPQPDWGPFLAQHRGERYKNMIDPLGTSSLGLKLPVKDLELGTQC

[10] = Half life in mouse at 10 mg/kg, po; assay type: ADME, organism-based; set-up: dose 10 mg/kg, route oral; conditions: in vivo
[11] = target: T2, Sodium- and chloride-dependent glycine transporter 1 (Homo sapiens, UniProt P48067); assay: Inhibition of [3H]glycine uptake at human glycine transporter 1 expressed in CHO cells by scintillation counter; assay type: cell-based
T2 sequence (P48067 whole entry): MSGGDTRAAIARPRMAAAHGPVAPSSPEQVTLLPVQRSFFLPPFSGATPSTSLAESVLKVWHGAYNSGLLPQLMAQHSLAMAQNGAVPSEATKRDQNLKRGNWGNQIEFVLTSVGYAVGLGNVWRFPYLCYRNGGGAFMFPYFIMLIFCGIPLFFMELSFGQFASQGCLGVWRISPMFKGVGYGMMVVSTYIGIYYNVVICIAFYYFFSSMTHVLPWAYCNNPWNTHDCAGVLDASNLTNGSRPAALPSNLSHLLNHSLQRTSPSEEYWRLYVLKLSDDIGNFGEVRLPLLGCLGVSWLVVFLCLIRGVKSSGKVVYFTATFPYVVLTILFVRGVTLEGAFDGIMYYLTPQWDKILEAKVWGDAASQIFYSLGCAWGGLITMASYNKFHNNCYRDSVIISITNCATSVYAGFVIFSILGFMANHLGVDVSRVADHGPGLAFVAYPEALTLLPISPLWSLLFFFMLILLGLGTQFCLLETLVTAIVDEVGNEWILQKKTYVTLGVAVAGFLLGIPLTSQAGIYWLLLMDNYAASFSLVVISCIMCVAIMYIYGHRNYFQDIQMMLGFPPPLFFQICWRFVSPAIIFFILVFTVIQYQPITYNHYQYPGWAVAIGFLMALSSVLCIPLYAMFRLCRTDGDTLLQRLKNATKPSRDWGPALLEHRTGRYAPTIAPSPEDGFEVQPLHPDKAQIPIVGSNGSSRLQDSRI

[12] = Volume of distribution at steady state in mouse at 2 mg/kg, iv; assay type: ADME, organism-based; set-up: dose 2 mg/kg, route intravenous; conditions: in vivo, read-out: Vdss
[13] = Cmax in mouse plasma at 10 mg/kg, po; assay type: ADME, organism-based; set-up: dose 10 mg/kg, route oral
[14] = Fraction unbound in mouse plasma at 10 mg/kg, po; assay type: ADME, organism-based; set-up: dose 10 mg/kg, route oral
MAO-A = target: T3, MAO-A (Homo sapiens, UniProt P21397); assay: Inhibition of MAOA at 10 uM
T3 sequence (P21397 whole entry): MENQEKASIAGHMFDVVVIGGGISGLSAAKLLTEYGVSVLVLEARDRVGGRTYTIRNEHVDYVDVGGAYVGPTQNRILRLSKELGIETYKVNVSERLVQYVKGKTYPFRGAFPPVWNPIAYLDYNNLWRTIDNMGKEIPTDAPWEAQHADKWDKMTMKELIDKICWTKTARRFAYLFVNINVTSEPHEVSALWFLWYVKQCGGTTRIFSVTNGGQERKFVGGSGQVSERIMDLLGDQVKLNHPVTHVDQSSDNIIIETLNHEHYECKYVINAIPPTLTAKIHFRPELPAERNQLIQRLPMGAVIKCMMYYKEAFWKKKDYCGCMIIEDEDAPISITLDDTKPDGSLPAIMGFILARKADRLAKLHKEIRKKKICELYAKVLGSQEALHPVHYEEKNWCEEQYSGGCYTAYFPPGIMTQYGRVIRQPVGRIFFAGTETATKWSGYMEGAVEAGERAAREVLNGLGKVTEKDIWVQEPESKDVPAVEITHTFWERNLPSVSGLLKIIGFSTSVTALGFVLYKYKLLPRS
Procedure, shortened: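 CEREP selectivity screen across a panel of 80 targets (receptors, enzymes, ion channels, monoamine transporters). Percent inhibition was read at a single test concentration.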

Liver microsomes [15] = assay: Metabolic stability in rat liver microsomes assessed as intrinsic clearance per […] of protein; assay type: ADME, Microsome; procedure, shortened: as §1
[16] = target: Acetylcholinesterase (Homo sapiens) (UniProt P22303); assay: Inhibition of acetylcholinesterase at 10 uM
Procedure, shortened: (§2)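 Run within an outsourced CEREP selectivity screen of 80 targets (transmembrane and soluble receptors, enzymes, ion channels, monoamine transporters). The compound was tested at a single concentration and the read-out was percent inhibition of each target.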

Homo sapiens = organism: Homo sapiens; assay: Selectivity ratio of IC50 for human glycine transporter 2 to IC50 for human glycine transporter 1
Procedure, shortened: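 [³H]-glycine uptake inhibition in cells transfected with human GlyT1 or human GlyT2 cDNA. Each EC50 is the average of at least two independent experiments. Selectivity is the ratio of GlyT2 EC50 to GlyT1 EC50.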

[17] = Inhibition of phosphodiesterase at 10 uM
Procedure, shortened: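 CEREP selectivity panel of 80 targets: transmembrane and soluble receptors, enzymes, ion channels and monoamine transporters. Single test concentration of 10 µM; read-out is percent inhibition.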

[18] = target: T4, Sodium- and chloride-dependent glycine transporter 2 (Homo sapiens, UniProt Q9Y345); assay: Inhibition of [3H]glycine uptake at human glycine transporter 2 expressed in CHO cells by scintillation counter; assay type: cell-based
T4 sequence (Q9Y345 whole entry): T1 sequence (whole entry)
Procedure, shortened: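 [³H]-glycine uptake inhibition in cells transfected with human GlyT2 cDNA. EC50 is the average of at least two independent experiments.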

[19] = target: T5, Catechol O-methyltransferase (Homo sapiens) (UniProt P21964); assay: Inhibition of catechol-O-methyl transferase at 10 uM; procedure, shortened: as §2
T5 sequence (whole entry): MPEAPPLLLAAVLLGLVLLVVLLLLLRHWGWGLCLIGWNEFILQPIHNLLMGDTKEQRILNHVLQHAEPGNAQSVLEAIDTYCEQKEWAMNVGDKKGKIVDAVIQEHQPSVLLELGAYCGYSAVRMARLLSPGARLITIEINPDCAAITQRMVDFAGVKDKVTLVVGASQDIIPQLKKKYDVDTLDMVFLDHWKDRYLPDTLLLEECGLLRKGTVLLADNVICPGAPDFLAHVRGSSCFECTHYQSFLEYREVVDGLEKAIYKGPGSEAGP

Acetylcholinesterase (Homo sapiens), sequence (P22303 whole entry): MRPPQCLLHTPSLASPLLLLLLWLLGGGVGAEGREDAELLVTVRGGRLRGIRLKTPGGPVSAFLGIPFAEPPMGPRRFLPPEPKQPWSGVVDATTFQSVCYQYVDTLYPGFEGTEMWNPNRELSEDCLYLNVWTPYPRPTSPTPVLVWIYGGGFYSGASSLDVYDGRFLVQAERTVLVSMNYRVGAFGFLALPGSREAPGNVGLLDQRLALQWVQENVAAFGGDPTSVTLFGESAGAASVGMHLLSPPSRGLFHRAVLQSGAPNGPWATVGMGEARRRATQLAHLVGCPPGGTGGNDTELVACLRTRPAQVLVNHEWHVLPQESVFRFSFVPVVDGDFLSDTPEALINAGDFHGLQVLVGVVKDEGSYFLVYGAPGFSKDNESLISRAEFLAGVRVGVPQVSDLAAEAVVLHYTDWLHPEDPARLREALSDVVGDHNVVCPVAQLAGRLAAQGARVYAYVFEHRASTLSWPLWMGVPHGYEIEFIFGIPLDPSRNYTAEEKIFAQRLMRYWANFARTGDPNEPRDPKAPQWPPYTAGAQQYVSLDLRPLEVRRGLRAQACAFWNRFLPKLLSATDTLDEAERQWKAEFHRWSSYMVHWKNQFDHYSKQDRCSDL
Cytochrome P450 2D6, sequence (P10635 whole entry): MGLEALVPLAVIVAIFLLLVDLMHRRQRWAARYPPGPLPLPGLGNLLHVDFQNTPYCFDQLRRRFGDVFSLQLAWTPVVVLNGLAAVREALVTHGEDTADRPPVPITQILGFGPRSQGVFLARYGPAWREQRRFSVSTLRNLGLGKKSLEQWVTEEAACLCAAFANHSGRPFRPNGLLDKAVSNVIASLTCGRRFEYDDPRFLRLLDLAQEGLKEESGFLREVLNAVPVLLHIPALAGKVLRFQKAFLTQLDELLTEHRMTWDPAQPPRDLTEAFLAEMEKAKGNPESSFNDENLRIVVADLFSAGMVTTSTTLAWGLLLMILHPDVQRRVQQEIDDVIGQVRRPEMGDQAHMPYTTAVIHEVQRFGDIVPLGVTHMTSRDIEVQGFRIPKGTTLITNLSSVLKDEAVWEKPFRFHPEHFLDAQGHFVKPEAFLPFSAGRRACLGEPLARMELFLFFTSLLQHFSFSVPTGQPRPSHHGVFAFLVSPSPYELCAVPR

Compound | clearance [1] [µL/min/mg] | solubility [2] [µg/mL] | clearance (Liver microsomes [7]) [µL/min/mg] | Papp [8] [×10⁻⁶ cm/s] | EC50 [11] [nM] | clearance (Liver microsomes [15]) [µL/min/mg] | Ratio EC50 (Homo sapiens) | EC50 [18] [nM] | other results
CS(=O)(=O)c1ccc(OCC2CC2)c(C(=O)N2CCN(c3ccc(C#N)cc3F)CC2)c1 | 9 | 31 (≈ 67.8 µM) | 4 | 3.2 | 16 |  |  |  | Kp [3]: 0.1; clearance [4]: 9.5 mL/min/kg; Cmax [5]: 373 ng/g; bioavailability [6]: 100%; IC50 (Cytochrome P450 2D6): > 29100 nM; Activity [9]: inactive; half-life [10]: 5.8 h; Vd [12]: 2.8 L/kg; Cmax [13]: 3880 ng/mL; fraction unbound [14]: 0.12
CS(=O)(=O)c1ccc(N2CCOCC2)c(C(=O)N2CCN(c3ccc(C(F)(F)F)cc3)CC2)c1 | 15 | 3 (≈ 6.03 µM) | 10 |  | 45 |  |  |  | 
CC(=O)c1ccc(N2CCN(C(=O)c3cc(S(C)(=O)=O)ccc3N3CCOCC3)CC2)c(F)c1 |  | 30 (≈ 61.3 µM) | 26 | 3.1 | 70 | 40 | > 417 | > 30000 | inhibition at 10 µM (MAO-A): < 20%; inhibition [16]: < 20%; inhibition [17]: < 20%; inhibition [19]: < 20%
CC(=O)c1ccc(N2CCN(C(=O)c3cc([N+](=O)[O-])ccc3N3CCOCC3)CC2)c(F)c1 |  | 9 (≈ 19.7 µM) | 35 | 4.7 | 15 | 106 | 320 | 4800 | 
CC(=O)c1ccc(N2CCN(C(=O)c3cc(C#N)ccc3N3CCOCC3)CC2)c(F)c1 |  | < 1 | 31 | 6.1 | 180 | 53 | 72 | 13000 | 
CC(C)Oc1ccc(S(C)(=O)=O)cc1C(=O)N1CCN(c2ccc(C(F)(F)F)cc2)CC1 | 0 | 62 (≈ 132 µM) | 0 |  | 82 |  |  |  | 
